Assay results reported in paper PMC12892081 (Acta Pharmaceutica Sinica. B, 2025).
Where a SMILES comes first, the peptide text is derived from it. Bridges are numbered along the chain shown (N, C = ends). The star is where a group is joined. 5FAM = O=C1OC2(c3ccc(O)cc3Oc3cc(O)ccc32)c2ccc(C(=O)*)cc21

Columns and labels:
[1] = In vitro skin penetration across excised pig skin; format: in vitro ADME, Berkshire pig; details: FAM-peptide conjugate vs free FAM, donor 50 μmol/L
In short: (§1)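 Valia-Chien diffusion cells at 37 ± 0.5 °C, stirred at 250 rpm, with excised rat back skin or Berkshire pig skin. Donor held 50 μmol/L N-terminally FAM-labelled peptide or free FAM in 0.9% NaCl with 0.5% (v/v) DMSO. Receiver sampled at 0–5 h and replaced with fresh saline; fluorescence read at 492 nm. Cumulative amount and Papp derived; at least 4 replicates.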

[2] = In vitro skin penetration across excised rat skin; format: in vitro ADME, SD rats; details: for skin permeability compared to the other CPPs: FAM-CPP conjugates, excised rat back skin, P < 0.01
In short: as §1

[3] = tested on: B16F10 cells; assay: Calcein-AM/PI double staining of B16F10 cells; format: cell-based; details: 15 μmol/L, 48 h, vs control group
In short: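 B16F10 cells exposed 48 h to 15 μmol/L agents, then stained with a Calcein-AM/PI double staining kit (calcein marks live cells green, PI marks dead cells red). Imaged by inverted fluorescence microscopy.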

[4] = tested on: human keratinocyte cells (HeKa cells); assay: HeKa cell viability; format: cell-based; details: 50 μmol/L FAM-CPP conjugate, exposure 72 h, CCK-8, n = 3
In short: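 HeKa cells exposed to 50 μmol/L FAM or FAM–peptide conjugate for 48 and 72 h. Viability read with CCK-8; n = 3.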

CC[C@H](C)[C@H](NC(=O)[C@H](CCC(N)=O)NC(=O)[C@H](CCCNC(=N)N)NC(=O)c1ccc2c(c1)C(=O)OC21c2ccc(O)cc2Oc2cc(O)ccc21)C(=O)N[C@@H](CCCCN)C(=O)N[C@@H](Cc1c[nH]c2ccccc12)C(=O)N[C@@H](Cc1c[nH]c2ccccc12)C(=O)N[C@@H](Cc1ccccc1)C(=O)N[C@@H](Cc1c[nH]c2ccccc12)C(=O)N[C@@H](Cc1c[nH]c2ccccc12)C(=O)N[C@@H](CCCNC(=N)N)C(=O)N[C@@H](CCCNC(=N)N)C(=O)N[C@@H](CCSC)C(=O)N[C@@H](CCCCN)C(=O)N[C@@H](Cc1c[nH]c2ccccc12)C(=O)N[C@@H](CCCCN)C(=O)N[C@@H](CCCCN)C(=O)O [FAM-589WP] (5FAM-RQIKWWFWWRRMKWKK-OH)
increase in Papp compared to free FAM, pig skin [1]: 60 fold
increase in Papp compared to free FAM, rat skin ([2]; FAM-peptide conjugate vs free FAM, excised rat skin, donor 50 μmol/L): 72 fold

O=c1[nH]c(=O)n([C@H]2C[C@H](O)[C@@H](CO)O2)cc1F [FUdR, 5-fluoro-2ʹ-deoxyuridine]
live cell density / dead cells by Calcein-PI staining [3]: notable decrease in live cell density

CC[C@H](C)[C@H](NC(=O)[C@H](CCCCN)NC(=O)[C@@H](NC(=O)[C@H](CCC(N)=O)NC(=O)[C@H](CCCNC(=N)N)NC(=O)c1ccc2c(c1)C(=O)OC21c2ccc(O)cc2Oc2cc(O)ccc21)[C@@H](C)CC)C(=O)N[C@@H](Cc1c[nH]c2ccccc12)C(=O)N[C@@H](Cc1ccccc1)C(=O)N[C@@H](CCC(N)=O)C(=O)N[C@@H](CC(N)=O)C(=O)N[C@@H](CCCNC(=N)N)C(=O)N[C@@H](CCCNC(=N)N)C(=O)N[C@@H](CCSC)C(=O)N[C@@H](CCCCN)C(=O)N[C@@H](Cc1c[nH]c2ccccc12)C(=O)N[C@@H](CCCCN)C(=O)N[C@@H](CCCCN)C(=O)O [Penetratin]
cytotoxicity to HeKa cells [4]: did not display cytotoxicity
skin permeability compared to the other CPPs ([2]; donor 50 μmol/L): significantly higher than the other CPPs

C[C@H](NC(=O)c1ccc2c(c1)C(=O)OC21c2ccc(O)cc2Oc2cc(O)ccc21)C(=O)N[C@H]1CSSC[C@@H](C(=O)NCC(=O)O)NC(=O)[C@H](CCC(N)=O)NC(=O)[C@H](Cc2c[nH]cn2)NC(=O)[C@H](CCC(N)=O)NC(=O)[C@H]([C@@H](C)O)NC(=O)[C@H](CO)NC(=O)CNC(=O)[C@H]([C@@H](C)O)NC1=O [SPACE] (5FAM-ACTGSTQHQCG-OH; disulfide 2-10)
permeability relative to the optimized peptide 589WP ([2]; FAM conjugates, excised rat skin): about one-third the permeability of the optimized peptide 589WP
permeability relative to wild-type penetratin ([2]; FAM conjugates, excised rat skin (Fig. 1)): about half the permeability of wild-type penetratin

CC[C@H](C)[C@H](NC(=O)[C@H](CCCCN)NC(=O)[C@H](CCCCN)NC(=O)[C@H](C)NC(=O)[C@H](CC(C)C)NC(=O)[C@H](C)NC(=O)[C@H](C)NC(=O)[C@H](CC(C)C)NC(=O)[C@H](C)NC(=O)[C@H](CCCCN)NC(=O)[C@H](CC(C)C)NC(=O)[C@H](CC(N)=O)NC(=O)[C@@H](NC(=O)[C@H](CCCCN)NC(=O)CNC(=O)[C@H](CC(C)C)NC(=O)[C@H](CC(C)C)NC(=O)[C@H](Cc1ccc(O)cc1)NC(=O)CNC(=O)[C@H](C)NC(=O)[C@H](CO)NC(=O)[C@H](CC(N)=O)NC(=O)[C@H](CC(C)C)NC(=O)[C@@H](NC(=O)[C@H](Cc1c[nH]c2ccccc12)NC(=O)CNC(=O)c1ccc2c(c1)C(=O)OC21c2ccc(O)cc2Oc2cc(O)ccc21)[C@@H](C)O)[C@@H](C)CC)C(=O)N[C@@H](CC(C)C)C(=O)O [Transportan]
skin permeability compared to the other CPPs ([2]; donor 50 μmol/L): significantly higher than the other CPPs
